# According to publication PMC3220786 (ACS Chemical Biology, 2011):
# Where a SMILES comes first, the peptide text is derived from it. [ ]: non-standard residue; d: D form. The star is where a group is joined. NHCH2CH2OH = OCCN*; For = O=C*
# Key:
# P. falciparum 3D7 strain = test: SYBR Green parasite proliferation assay, 3D7; format: cell-based, Plasmodium falciparum; conditions: CC50 Ba/F3 / IC50 P. falciparum 3D7
# [1] = Cytotoxicity, Ba/F3 cells; format: cell-based, murine; conditions: mouse
# [2] = tested on: P. falciparum ScDHOD-D10attB; test: SYBR Green proliferation assay, transgenic ScDHOD-D10attB line; format: cell-based, Plasmodium falciparum; conditions: for IC50: Plasmodium falciparum, read-out: IC50 values, ScDHOD-D10attB; for shift in IC50, ScDHOD-D10attB vs parental line: transgenic parasites expressing yeast dihydroorotate dehydrogenase
# How it was run: (§1)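 Blood-stage P. falciparum D10attB parental line and ScDHOD-D10attB transgenic line (single integrated copy of yeast DHOD gene) were tested in the SYBR Green proliferation assay. IC50 values are means ± SD of three independent experiments, each in duplicate. The shift compares the transgenic IC50 with the parental IC50.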
# [3] = target: T1, P. yoelii cytochrome c reductase (Plasmodium yoelii, UniProt Q7PDA7); test: Ubiquinol-cytochrome c oxidoreductase; format: biochemical
# T1 sequence (Q7PDA7 1-376): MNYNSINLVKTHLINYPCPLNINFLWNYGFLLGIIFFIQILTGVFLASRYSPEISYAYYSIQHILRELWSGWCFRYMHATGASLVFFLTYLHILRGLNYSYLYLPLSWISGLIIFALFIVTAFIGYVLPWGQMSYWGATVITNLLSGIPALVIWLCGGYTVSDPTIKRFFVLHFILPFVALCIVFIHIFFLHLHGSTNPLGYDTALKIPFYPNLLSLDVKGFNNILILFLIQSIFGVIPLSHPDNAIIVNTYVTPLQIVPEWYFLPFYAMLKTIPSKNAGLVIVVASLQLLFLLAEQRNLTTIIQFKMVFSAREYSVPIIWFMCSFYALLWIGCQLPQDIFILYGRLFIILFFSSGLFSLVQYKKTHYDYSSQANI
# T1 sequence (V7P9V8 31-357 partner): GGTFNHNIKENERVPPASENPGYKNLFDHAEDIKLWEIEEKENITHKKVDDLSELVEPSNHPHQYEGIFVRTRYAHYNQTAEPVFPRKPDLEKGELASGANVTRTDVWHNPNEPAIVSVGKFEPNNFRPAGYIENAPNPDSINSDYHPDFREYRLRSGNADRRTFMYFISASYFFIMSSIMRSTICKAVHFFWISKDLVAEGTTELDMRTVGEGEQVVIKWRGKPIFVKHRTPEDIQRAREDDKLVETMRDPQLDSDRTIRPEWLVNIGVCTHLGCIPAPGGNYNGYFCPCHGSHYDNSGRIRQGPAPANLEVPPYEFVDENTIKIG
# T1 sequence (Q7RJI2 1-394 partner): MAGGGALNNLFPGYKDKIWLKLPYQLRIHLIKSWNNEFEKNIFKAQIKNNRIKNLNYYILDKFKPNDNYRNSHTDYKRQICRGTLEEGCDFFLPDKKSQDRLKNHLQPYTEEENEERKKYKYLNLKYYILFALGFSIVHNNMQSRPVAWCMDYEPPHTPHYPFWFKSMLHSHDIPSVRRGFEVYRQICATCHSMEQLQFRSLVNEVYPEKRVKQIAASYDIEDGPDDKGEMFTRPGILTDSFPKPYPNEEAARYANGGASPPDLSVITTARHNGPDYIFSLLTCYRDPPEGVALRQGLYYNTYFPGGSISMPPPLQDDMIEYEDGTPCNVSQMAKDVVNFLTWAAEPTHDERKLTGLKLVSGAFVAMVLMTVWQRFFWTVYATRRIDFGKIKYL
# P. falciparum DEC-R line = test: SYBR Green proliferation assay, decoquinate-resistant; format: cell-based, Plasmodium falciparum; conditions: loss of potency against decoquinate-resistant clone
# [4] = tested on: P. falciparum ATQ-R lines (cytochrome b mutants); test: SYBR Green proliferation assay, atovaquone-resistant; format: cell-based, Plasmodium falciparum; conditions: for loss of potency, F267V mutant / loss of potency, residue 144 mutant / loss of potency, triple mutant (M133I/V140T/L181V): ATQ-R line vs parental 3D7; for loss of potency, residue 133 mutants (M133I, M133V) / shift of IC50 across ATQ-R lines (control compounds): ATQ-R lines vs parental 3D7
# [5] = tested on: P. yoelii (17XNL strain) sporozoites; test: Prophylaxis activity test in sporozoite-infected mice; format: in vivo, ICR female mouse
# How it was run: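 ICR female mice (7 weeks, 26–36 g) received 50,000 P. yoelii 17XNL sporozoites via the tail vein. Immediately afterwards they were given a single oral gavage dose of test compound at 50 mg kg–1 in corn oil (5 mice). Parasitemia was checked daily by Giemsa-stained tail-snip blood microscopy. Prepatent period = first day parasitemia was seen. Mice were euthanized above 20% parasitemia.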
# [6] = tested on: P. yoelii sporozoites in HepG2-A16-CD81EGFP cells; format: cell-based, Plasmodium yoelii; conditions: for IC50: Plasmodium yoelii, in Homo sapiens, read-out: IC50, liver stage
# P. falciparum D10attB = test: SYBR Green proliferation assay, parental D10attB line; format: cell-based; conditions: Plasmodium falciparum, read-out: IC50 values, D10attB
# How it was run: as §1
# [7] = tested on: Murine pro-B cell line Ba/F3; test: Cytotoxicity, Ba/F3 cells; format: cell-based; conditions: read-out: mammalian cell line CC50; Ba/F3; CellTiter Glo reagent
# [8] = chickens, iv; cited from earlier work
compound,measurement,setting,value
N=C(N)NCCCCCCCCCCNC(=N)N [Synthalin],therapeutic index CC50/IC50,P. falciparum 3D7 strain,>200
same,CC50 at 3 days,[1]; Ba/F3 cells,> 5400 nM
COc1ccc2cc3[n+](cc2c1OC)CCc1cc2c(cc1-3)OCO2 [Berberine],therapeutic index CC50/IC50,P. falciparum 3D7 strain,0.6
same,CC50 at 3 days,[1]; Ba/F3 cells,320 nM
CCCCCCCCNC(C)C(O)c1ccc(SC(C)C)cc1 (centres unmarked) [Suloctidil],therapeutic index CC50/IC50,P. falciparum 3D7 strain,0.6
same,CC50 at 3 days,[1]; Ba/F3 cells,970 nM
O=C1C(O)=C([C@H]2CC[C@H](c3ccc(Cl)cc3)CC2)C(=O)c2ccccc21 [atovaquone],IC50,[2],> 1000 nM
same,"shift in IC50, ScDHOD-D10attB vs parental line",[2],> 1900 fold
same,IC50,[3],7.6 nM
same,"fold change in IC50, DEC-R clone vs parental 3D7",P. falciparum DEC-R line,4 fold
same,"loss of potency, F267V mutant",[4],20 fold
same,"loss of potency, residue 144 mutant",[4],~200 fold
same,"loss of potency, triple mutant (M133I/V140T/L181V)",[4],2000 fold
same,"loss of potency, residue 133 mutants (M133I, M133V)",[4],~16 fold
same,protection / survival of mice,"[5]; single oral dose (decoquinate 50 mg kg-1, atovaquone 2.5 mg kg-1)",completely protected
same,IC50,[6],1.7 nM
same,IC50,P. falciparum D10attB,0.512 ± 0.164 nM
COc1ccc(C[C@H]2NC[C@H](O)[C@H]2OC(C)=O)cc1 [Anisomycin],"shift in IC50, ScDHOD-D10attB vs parental line",[2],no shift
same,shift of IC50 across ATQ-R lines (control compounds),[4],nearly invariable
Muconomycin B,therapeutic index CC50/IC50,P. falciparum 3D7 strain,12.5
same,CC50,[7],30 nM
CCCOC(=O)C[N+](C)(C)CCOCCCCCCCCCCOCC[N+](C)(C)CC(=O)OCCC [Prodeconium],therapeutic index CC50/IC50,P. falciparum 3D7 strain,>156
same,CC50,[7],> 6250 nM
CCOC(=O)c1cnc2cc(OCC3CC3)c(OCC3CC3)cc2c1O [Ciproquinate],therapeutic index CC50/IC50,P. falciparum 3D7 strain,>156
same,CC50 at 3 days,[1]; Ba/F3 cells,> 1250 nM
CC(C)[C@@H]1NC(=O)[C@H](C)OC(=O)[C@@H](C(C)C)NC(=O)[C@@H](C(C)C)OC(=O)[C@H](C(C)C)NC(=O)[C@H](C)OC(=O)[C@@H](C(C)C)NC(=O)[C@@H](C(C)C)OC(=O)[C@H](C(C)C)NC(=O)[C@H](C)OC(=O)[C@@H](C(C)C)NC(=O)[C@@H](C(C)C)OC1=O [Valinomycin],therapeutic index CC50/IC50,P. falciparum 3D7 strain,12.8
same,CC50 at 3 days,[1]; Ba/F3 cells,91 nM
"O[Si](CCCN1CCCCC1)(c1ccccc1)C1CCCCC1 (centres unmarked) [HHSiD, Hexahydro-sila-difenidol]",therapeutic index CC50/IC50,P. falciparum 3D7 strain,>16.4
same,CC50,[7],> 1250 nM
CCN(CC)CCOc1ccc2c(c1)C(=O)c1cc(OCCN(CC)CC)ccc1-2 [Tilorone],therapeutic index CC50/IC50,P. falciparum 3D7 strain,>12.5
same,CC50 at 3 days,[1]; Ba/F3 cells,> 12500 nM
CC(C)C[C@@H](NC(=O)[C@H](C)NC(=O)CNC(=O)[C@@H](NC=O)C(C)C)C(=O)N[C@@H](C)C(=O)N[C@@H](C(=O)N[C@H](C(=O)N[C@@H](C(=O)N[C@@H](Cc1c[nH]c2ccccc12)C(=O)N[C@H](CC(C)C)C(=O)N[C@@H](Cc1c[nH]c2ccccc12)C(=O)N[C@H](CC(C)C)C(=O)N[C@@H](Cc1c[nH]c2ccccc12)C(=O)N[C@H](CC(C)C)C(=O)N[C@@H](Cc1c[nH]c2ccccc12)C(=O)NCCO)C(C)C)C(C)C)C(C)C [Gramicidin A] (For-VGA[dL]A[dV]V[dV]W[dL]W[dL]W[dL]W-NHCH2CH2OH),CC50 at 3 days,[1]; Ba/F3 cells (murine pro-B cell line),110 nM
CC1=C[C@H]2O[C@@H]3C[C@H]4OC(=O)/C=C\C=C\C(=O)OCC/C(C)=C/C(=O)OC[C@@]2(CC1)[C@]4(C)[C@]31CO1 [Verrucarin J],therapeutic index CC50/IC50,P. falciparum 3D7 strain,12.1
COc1ccc(C[C@H](N)C(=O)N[C@H]2[C@@H](O)[C@H](n3cnc4c(N(C)C)ncnc43)O[C@@H]2CO)cc1 [Puromycin],therapeutic index CC50/IC50,P. falciparum 3D7 strain,>14.2
same,CC50 at 3 days,[1]; Ba/F3 cells,> 1250 nM
CCCCCCC[N+](CC)(CC)CCCCc1ccc(Cl)cc1 [Clofilium],therapeutic index CC50/IC50,P. falciparum 3D7 strain,>2.4
same,CC50 at 3 days,[1]; Ba/F3 cells,> 1250 nM
CN(C)c1ccc(C(=C2C=CC(=[N+](C)C)C=C2)c2ccc(N(C)C)cc2)cc1 [Gentian violet],therapeutic index CC50/IC50,P. falciparum 3D7 strain,>4
same,CC50 at 3 days,[1]; Ba/F3 cells,> 1250 nM
CO\C=C(C(=O)OC)/C(C)=C\C=C\c1ccc(Cl)c(OC)c1 [Strobilurin B],therapeutic index CC50/IC50,P. falciparum 3D7 strain,13.5
same,CC50,[7],3100 nM
Cl.Cl.O=C(Nc1ccc(C2=NCCCN2)cc1)c1ccc(C(=O)Nc2ccc(C3=NCCCN3)cc2)cc1 [NSC 57153],therapeutic index CC50/IC50,P. falciparum 3D7 strain,1.1
same,CC50,[7],550 nM
OC(c1cc(C(F)(F)F)nc2c(C(F)(F)F)cccc12)C1CCCCN1 (centres unmarked) [mefloquine],IC50,[2],4.02 ± 1.4 nM
same,"shift in IC50, ScDHOD-D10attB vs parental line",[2],slight increase in mefloquine sensitivity
same,shift of IC50 across ATQ-R lines (control compounds),[4],2 fold
same,IC50,P. falciparum D10attB,7.88 ± 1.64 nM
C[C@@H]1C[C@H](C)C[C@H](C)[C@@H](O)CC(=O)O[C@H]([C@@H]2CCC[C@H]2C(=O)O)C/C=C/C=C(/C#N)[C@H](O)[C@@H](C)C1 [Borrelidin],therapeutic index CC50/IC50,P. falciparum 3D7 strain,11.6
same,CC50 at 3 days,[1]; Ba/F3 cells,959 nM
CCC(Cc1cnc2nc(N)nc(N)c2n1)c1ccc(C(=O)N[C@@H](CCC(=O)O)C(=O)O)cc1 (some centres unmarked) [Edatrexate],therapeutic index CC50/IC50,P. falciparum 3D7 strain,0.1
same,CC50 at 3 days,[1]; Ba/F3 cells,5 nM
CCCCCCCCCCOc1cc2c(O)c(C(=O)OCC)cnc2cc1OCC [Decoquinate],IC50,[2],> 1000 nM
same,IC50,[3],97 nM
same,t1/2,[8],9 to 22 h
same,"fold change in IC50, DEC-R clone vs parental 3D7",P. falciparum DEC-R line,90 fold
same,therapeutic index CC50/IC50,P. falciparum 3D7 strain,">2,500"
same,therapeutic index CC50/IC50,P. falciparum 3D7 strain; listed as decoquinate,"> 2,500"
same,"loss of potency, F267V mutant",[4],2 fold
same,"loss of potency, residue 144 mutant",[4],no effect
same,"loss of potency, triple mutant (M133I/V140T/L181V)",[4],5 fold
same,"loss of potency, residue 133 mutants (M133I, M133V)",[4],did not alter
same,prepatent period (day at which parasitemia was first observed),"[5]; single oral dose with 50,000 sporozoites i.v.",8 days
same,fold increase in liver stage activity over atovaquone,[6],10 fold
same,IC50,[6],0.177 nM
same,IC50,P. falciparum D10attB,5.3 ± 1.24 nM
same,CC50 at 3 days,[1]; Ba/F3 cells,> 12500 nM
COC[C@H]1C(=O)NCC(=O)N2NCCC[C@H]2C(=O)N(O)[C@H](C)C(=O)O[C@@H](C(C)C)[C@H](NC(=O)[C@](C)(O)[C@]2(O)CC[C@@H](CC(C)C)[C@H](C)O2)C(=O)N2NCCC[C@@H]2C(=O)N1O [Aurantimycin A],therapeutic index CC50/IC50,P. falciparum 3D7 strain,0.5
same,CC50,[7],45 nM
